The species named for one test is Homo sapiens. Put plainly: Inhibition of human methionine aminopeptidase 1B at 100 uM using Met-AMC as substrate relative to control. The essentials:
(§1)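 Purified MetAP at 4 µM in 50 mM HEPES with 150 mM KCl and CoCl2 at 3 molar equivalents of enzyme. pH 7.5 for SpMetAP1a and EfMetAP1a, pH 8.0 for HsMetAP1b. Substrate L-Met-AMC at 50, 100 and 150 µM. Compounds (10 mM DMSO stocks) tested over 1 to 120 µM for % inhibition; Ki by Dixon method.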

For test [1], the system named is Enterococcus faecalis. Put plainly: Inhibition of Enterococcus faecalis methionine aminopeptidase 1A at 100 uM using Met-AMC as substrate relative to control. Put shortly:
as §1

Test [2] concerns Mycobacterium tuberculosis. Put plainly: Inhibition of Mycobacterium tuberculosis methionine aminopeptidase 1C at 100 uM using Met-AMC as substrate relative to control. Put shortly:
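Purified MtMetAP1c (4 µM) in 50 mM Hepes pH 7.5 with 150 mM KCl and CoCl2 at three molar equivalents of enzyme. Substrate was L-Met-AMC at 50, 100 or 150 µM. Compounds came from 10 mM DMSO stocks. Percent inhibition was taken against the uninhibited control.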

The test system of test [3] is Streptococcus pneumoniae. Put plainly: Inhibition of Streptococcus pneumoniae methionine aminopeptidase 1A at 100 uM using Met-AMC as substrate relative to control. The essentials:
as §1

Test [4] in a line: Inhibition of human methionine aminopeptidase 1B using Met-AMC as substrate by Dixon method. The essentials: as §1
A short description of test [5]: Inhibition of Enterococcus faecalis methionine aminopeptidase 1A using Met-AMC as substrate by Dixon method. Put shortly: as §1
A short description of test [6]: Inhibition of Mycobacterium tuberculosis methionine aminopeptidase 1C using Met-AMC as substrate by Dixon method.
A short description of test [7]: Inhibition of Streptococcus pneumoniae methionine aminopeptidase 1A using Met-AMC as substrate by Dixon method. Put shortly:
as §1

In a further test the test system is Pseudomonas aeruginosa. Put plainly: Antibacterial activity against Pseudomonas aeruginosa MTCC 2453 after 24 hrs by broth dilution assay. It counts as functional. The following applies: MTCC 2453, 24 h. Put shortly:
(§2)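 Broth dilution per NCCLS in nutrient broth, serial dilutions 1000 to 7.8 µg/mL, DMSO below 4% final. Inoculum approx. 2.5×10⁶ cells/mL, 37 °C with shaking at 150 rpm for 24 h. MIC taken as the lowest concentration with no visible growth. Ciprofloxacin served as positive control.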
In general terms: Broth dilution looks for growth in wells or tubes with falling amounts of substance.

The subject of another test is Salmonella typhimurium. Put plainly: Antibacterial activity against Salmonella typhimurium MTCC 3224 after 24 hrs by broth dilution assay. The following applies: Salmonella enterica, MTCC 3224, 24 h. The format is functional, Salmonella enterica subsp. enterica serovar Typhimurium. Put shortly:
as §2

Test [8] concerns Streptococcus pneumoniae. Put plainly: Antibacterial activity against Streptococcus pneumoniae MTCC 655 after 24 hrs by broth dilution assay. The format is functional. The note with it: MTCC 655, 24 h. The essentials: as §2
For test [9], the system named is Enterococcus faecalis. Put plainly: Antibacterial activity against Enterococcus faecalis MTCC 439 after 24 hrs by broth dilution assay. It counts as functional. The following applies: MTCC 439, 24 h. Put shortly:
as §2

A further test deals with Klebsiella pneumoniae. Put plainly: Antibacterial activity against Klebsiella pneumoniae ATCC 700603 after 24 hrs by broth dilution assay. It counts as functional. The note with it: Klebsiella pneumoniae, 700603, 24 h. Put shortly:
as §2

Test [10] deals with Escherichia coli. Put plainly: Antibacterial activity against Escherichia coli ATCC 25922 after 24 hrs by broth dilution assay. It counts as functional. The following applies: ATCC 25922, 24 h. The essentials: as §2
Test [11] concerns Escherichia coli. Put plainly: Antibacterial activity against Escherichia coli MRA11 after overnight incubation. The format is functional. The essentials: (§3)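 Multidrug-resistant E. coli isolates in Luria broth, test range 8 to 1024 µg/mL (ciprofloxacin 0.49 to 63.3 µg/mL). Inoculum 10 µL of a 1000-fold diluted 0.1 OD600 culture, incubated overnight at 37 °C. OD read at 600 nm. % inhibition = (a−b)/a×100, with media and compound-colour blanks subtracted.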

The subject of test [12] is Escherichia coli. Put plainly: Antibacterial activity against Escherichia coli MRC17 after overnight incubation. The format is functional. Put shortly:
as §3

Test [13] has as its system Escherichia coli. Put plainly: Antibacterial activity against Escherichia coli MRC24 after overnight incubation. It counts as functional. The essentials:
as §3

Test [14] has as its system Escherichia coli. Put plainly: Antibacterial activity against Escherichia coli MRAE26 after overnight incubation. The format is functional. Put shortly:
as §3

Test [15] concerns Escherichia coli. Put plainly: Antibacterial activity against Escherichia coli MRAE32 after overnight incubation. The format is functional. The essentials:
as §3

Test [16] deals with Escherichia coli. Put plainly: Antibacterial activity against Escherichia coli MRAE33 after overnight incubation. It counts as functional. The essentials: as §3
Test [17] concerns Escherichia coli. Put plainly: Antibacterial activity against Escherichia coli MRAE44 after overnight incubation. The format is functional. Put shortly:
as §3

The subject of test [18] is Escherichia coli. Put plainly: Antibacterial activity against Escherichia coli MROB11 after overnight incubation. The format is functional. Put shortly:
as §3

The inhibition is the relative decrease from the control value, in per cent. A high value points to a response far below the control. Broadly, the Ki is a dissociation constant, usually derived from enzyme kinetics or from competition with a known ligand. Low readings indicate tighter binding, high ones weaker binding. As usually defined, the MIC is the smallest concentration in the dilution series that meets the test's criterion for growth inhibition. A low value points to greater potency.

Structures are written as SMILES. Converted amounts (≈) assume the structure as drawn.

For the molecule `COC(=O)[C@@H](C)NC(=O)/C(O)=C/C(=O)c1ccccc1C`, the inhibition came to 51.9% in the test filed under Homo sapiens, 59.6% with Enterococcus faecalis [1], 67.1% in test [2] and 57% in the test on Streptococcus pneumoniae [3]. In addition, the inhibitory constant (Ki) is 113 µM in test [4], 60.4 µM in [5], 32.6 µM in [6] and 51.9 µM in test [7]. Moreover, the MIC came to 1000 µg/mL (≈ 3430 µM) against Pseudomonas aeruginosa; 1000 µg/mL (≈ 3430 µM) in the test on Salmonella typhimurium; 125 µg/mL (≈ 429 µM) against Streptococcus pneumoniae [8]; 500 µg/mL (≈ 1720 µM) with Enterococcus faecalis [9]; 1000 µg/mL (≈ 3430 µM) against Klebsiella pneumoniae; 1000 µg/mL (≈ 3430 µM) against Escherichia coli [10].

Regarding `CCOC(=O)/C(O)=C/C(=O)c1ccc(Cl)cc1`, the inhibition in the test filed under Homo sapiens is 61%; in the test with Enterococcus faecalis [1], 27.3%; in [2], 70.5%; with Streptococcus pneumoniae [3] it was 55.3%. Besides, the Ki in [4] came to 56.1 µM; in test [6], 39.5 µM; in test [7], 62.6 µM. The MIC is 500 µg/mL (≈ 1960 µM) in the test on Pseudomonas aeruginosa; 500 µg/mL (≈ 1960 µM) with Salmonella typhimurium; 500 µg/mL (≈ 1960 µM) in the test with Streptococcus pneumoniae [8]; 250 µg/mL (≈ 982 µM) against Enterococcus faecalis [9]; over 1000 µg/mL in the test with Klebsiella pneumoniae; 500 µg/mL (≈ 1960 µM) against Escherichia coli [10].

Regarding `Cc1c(C(=O)/C=C(\O)C(=O)O)oc2ccc(Br)cc12`, the inhibition in the test filed under Homo sapiens was 88.2%; in the test with Enterococcus faecalis [1] it was 91.9%; in [2], 93.5%; in the test on Streptococcus pneumoniae [3], 93.4%. Also, the inhibition constant (Ki) in [4] came out at 32.7 µM; in test [5], 17.7 µM; in [6] it was 26.3 µM; in test [7], 27.5 µM. For the same molecule, the minimal inhibitory concentration (MIC) against Pseudomonas aeruginosa is 125 µg/mL (≈ 384 µM); against Salmonella typhimurium it was 500 µg/mL (≈ 1540 µM); against Streptococcus pneumoniae [8], 62.5 µg/mL (≈ 192 µM); against Enterococcus faecalis [9], 62.5 µg/mL (≈ 192 µM); against Klebsiella pneumoniae, 1000 µg/mL (≈ 3080 µM); against Escherichia coli [10], 1000 µg/mL (≈ 3080 µM).

For the molecule `Cc1ccccc1C(=O)/C=C(\O)C(=O)N[C@H](C)C(=O)O`, the inhibition was determined as 59.2% in the test listed under Homo sapiens, 63.2% with Enterococcus faecalis [1], 47.7% in test [2] and 58% with Streptococcus pneumoniae [3]. The results for the Ki in test [4], in test [5] and in test [7] were 54 µM, 64 µM and 59.9 µM, respectively. Moreover, the MIC came to 1000 µg/mL (≈ 3610 µM) against Pseudomonas aeruginosa; 1000 µg/mL (≈ 3610 µM) in the test on Salmonella typhimurium; 500 µg/mL (≈ 1800 µM) against Streptococcus pneumoniae [8]; 500 µg/mL (≈ 1800 µM) in the test on Enterococcus faecalis [9]; 1000 µg/mL (≈ 3610 µM) with Klebsiella pneumoniae; 1000 µg/mL (≈ 3610 µM) against Escherichia coli [10].

In the case of `Cc1ccccc1C(=O)/C=C(\O)C(=O)O`, the inhibition in the test filed under Homo sapiens is 52.3%; in the test with Enterococcus faecalis [1], 54.7%; in test [2] it was 65.7%; in the test on Streptococcus pneumoniae [3], 62.8%. Moreover, the inhibition constant (Ki) in test [4] amounted to 73.8 µM; in test [5] it was 62.6 µM; in test [6] it was 37.5 µM; in test [7], 87.5 µM. For the same molecule, the minimum inhibitory concentration (MIC) worked out at 1000 µg/mL (≈ 4850 µM) with Pseudomonas aeruginosa; 1000 µg/mL (≈ 4850 µM) against Salmonella typhimurium; 500 µg/mL (≈ 2420 µM) with Streptococcus pneumoniae [8]; 500 µg/mL (≈ 2420 µM) in the test on Enterococcus faecalis [9]; 1000 µg/mL (≈ 4850 µM) in the test on Klebsiella pneumoniae; 250 µg/mL (≈ 1210 µM) with Escherichia coli [10].

For `CCOC(=O)/C(O)=C/C(=O)c1oc2ccc(Br)cc2c1C`, the inhibition worked out at 86% in the test listed under Homo sapiens, 93.3% in the test with Enterococcus faecalis [1], 91.6% in test [2] and 73% in the test on Streptococcus pneumoniae [3]. Moreover, the Ki turned out to be 19.8 µM in test [4], 10.8 µM in test [5], 18.2 µM in [6] and 68.2 µM in [7]. Moreover, the minimal inhibitory concentration (MIC) against Pseudomonas aeruginosa worked out at 1000 µg/mL (≈ 2830 µM); with Salmonella typhimurium, 1000 µg/mL (≈ 2830 µM); in the test on Streptococcus pneumoniae [8] it was 250 µg/mL (≈ 708 µM); against Enterococcus faecalis [9] it was 250 µg/mL (≈ 708 µM); against Klebsiella pneumoniae, 500 µg/mL (≈ 1420 µM); with Escherichia coli [10], 250 µg/mL (≈ 708 µM).

`O=C(O)c1cn(C2CC2)c2cc(N3CCNCC3)c(F)cc2c1=O` [CIPROFLOXACIN]: the minimum inhibitory concentration (MIC) was 0.0156 µg/mL (≈ 0.0471 µM) against Salmonella typhimurium; 0.312 µg/mL (≈ 0.942 µM) against Streptococcus pneumoniae [8]; 0.0625 µg/mL (≈ 0.189 µM) against Enterococcus faecalis [9]; 0.25 µg/mL (≈ 0.754 µM) with Klebsiella pneumoniae; 128 µg/mL (≈ 386 µM) in the test on Escherichia coli [11] (Escherichia coli, MRA11); 128 µg/mL (≈ 386 µM) against Escherichia coli [12] (Escherichia coli, MRC17). Further, the ICmax with Escherichia coli [11] worked out at 63.3 µg/mL; in the test with Escherichia coli [12], 63.3 µg/mL; in the test on Escherichia coli [13] it was 1.975 µg/mL; with Escherichia coli [14], 1.975 µg/mL; in the test with Escherichia coli [15], 63.3 µg/mL; in the test with Escherichia coli [16], 7.9 µg/mL. Also, the ICmax in the test with Escherichia coli [17] is 63.3 µg/mL; with Escherichia coli [18], 1.975 µg/mL.

Values taken from ChEMBL document CHEMBL4330067, “Synthesis and mechanistic studies of diketo acids and their bioisosteres as potential antibacterial agents” (Eur J Med Chem, 2019).
